# Measurements taken from ChEMBL document CHEMBL5724801, “EUbOPEN Chemogenomics Library - Multiplex” (2024).
# “And” between values parts separate entries of the source, which are not always exact repeats. Equal entries are not always repeated.
# Tested on: U2OS
# Test: Multiplex assay against U2OS
# Type: toxicity, cell-based
# Conditions: human
# How it was run: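 Live cells carried four stains from seeding: Hoechst33342, BioTracker Green Microtubule Cytoskeleton Dye, MitoTracker Red and Annexin V Alexa Fluor 680. They were imaged on a CQ1 microscope at 37°C and 5% CO2 after compound addition. Using CellPathfinder machine-learning gating, cells were split into Hoechst high-intensity objects or normal cells, normal cells into healthy, pyknosed or fragmented nuclei, and pyknosed cells into mitotic or apoptotic; tubulin, mitochondrial-mass and membrane-permeability phenotypes are per cents of healthy-nucleus cells.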
# [1] = 12 h, 1 µM, compound concentration 1 uM
# [2] = 12 h, 10 µM, compound concentration 10 uM
# [3] = 24 h, 1 µM, compound concentration 1 uM
# [4] = 24 h, 10 µM, compound concentration 10 uM
# [5] = 48 h, 1 µM, compound concentration 1 uM
# [6] = 48 h, 10 µM, compound concentration 10 uM
structure (smiles),measurement,setting,value
CC(C)Oc1ccc(F)c(-c2cnc(N)c(C(=O)Nc3cnccc3N3CCC[C@@H](C(=O)O)C3)n2)c1,Population Apoptotic (%),[1],45.71% and 37.5%
same,Population Fragmented Nuclei (%),[1],1.25% and 5.73%
same,Population Healthy Nuclei (%),[1],90.02% and 84.08%
same,Population Hoechst High Intensity Objects (%),[1],0%
same,Population Membrane Permeable-Phenotype (%),[1],0.28% and 7.58%
same,Population Mitochondria Different-Phenotype (%),[1],0% and 6.82%
same,Population Mitotic Cells (%),[1],54.29% and 62.5%
same,Population Normal (%),[1],100%
same,Population Pyknosed Nuclei (%),[1],8.73% and 10.19%
same,Population Tubulin-Different-Phenotype (%),[1],0.28% and 0%
same,Total Cell Count,[1],401 and 157
same,Population Apoptotic (%),[2],73.33% and 43.75%
same,Population Fragmented Nuclei (%),[2],9.57% and 11.05%
same,Population Healthy Nuclei (%),[2],83.25% and 79.65%
same,Population Hoechst High Intensity Objects (%),[2],0%
same,Population Membrane Permeable-Phenotype (%),[2],8.33% and 15.33%
same,Population Mitotic Cells (%),[2],26.67% and 56.25%
same,Population Normal (%),[2],100%
same,Population Pyknosed Nuclei (%),[2],7.18% and 9.3%
same,Population Tubulin-Different-Phenotype (%),[2],4.02% and 3.65%
same,Total Cell Count,[2],418 and 172
same,Population Apoptotic (%),[3],38.6% and 34.38%
same,Population Fragmented Nuclei (%),[3],1.54% and 3.88%
same,Population Healthy Nuclei (%),[3],87.45% and 80.58%
same,Population Hoechst High Intensity Objects (%),[3],0%
same,Population Membrane Permeable-Phenotype (%),[3],0.66% and 4.22%
same,Population Mitochondria Different-Phenotype (%),[3],0% and 3.61%
same,Population Mitotic Cells (%),[3],61.4% and 65.62%
same,Population Normal (%),[3],100%
same,Population Pyknosed Nuclei (%),[3],11% and 15.53%
same,Population Tubulin-Different-Phenotype (%),[3],1.1% and 0%
same,Total Cell Count,[3],518 and 206
same,Population Apoptotic (%),[4],49.3% and 65.52%
same,Population Fragmented Nuclei (%),[4],11.73% and 11.05%
same,Population Healthy Nuclei (%),[4],74.16% and 73.68%
same,Population Hoechst High Intensity Objects (%),[4],0%
same,Population Mitotic Cells (%),[4],50.7% and 34.48%
same,Population Normal (%),[4],100%
same,Population Pyknosed Nuclei (%),[4],14.12% and 15.26%
same,Population Tubulin-Different-Phenotype (%),[4],6.97% and 2.14%
same,Total Cell Count,[4],503 and 190
same,Population Apoptotic (%),[5],39.13% and 30.56%
same,Population Fragmented Nuclei (%),[5],2.98% and 4.32%
same,Population Healthy Nuclei (%),[5],86.85% and 84.57%
same,Population Hoechst High Intensity Objects (%),[5],0% and 0.31%
same,Population Membrane Permeable-Phenotype (%),[5],2.04% and 2.92%
same,Population Mitochondria Different-Phenotype (%),[5],0% and 2.55%
same,Population Mitotic Cells (%),[5],60.87% and 69.44%
same,Population Normal (%),[5],100% and 99.69%
same,Population Pyknosed Nuclei (%),[5],10.17% and 11.11%
same,Population Tubulin-Different-Phenotype (%),[5],1.65% and 1.82%
same,Total Cell Count,[5],905 and 325
same,Population Apoptotic (%),[6],62.73% and 80.56%
same,Population Fragmented Nuclei (%),[6],8.71% and 11.34%
same,Population Healthy Nuclei (%),[6],63.24% and 58.4%
same,Population Hoechst High Intensity Objects (%),[6],0%
same,Population Membrane Permeable-Phenotype (%),[6],2.48% and 6.47%
same,Population Mitotic Cells (%),[6],37.27% and 19.44%
same,Population Normal (%),[6],100%
same,Population Pyknosed Nuclei (%),[6],28.05% and 30.25%
same,Population Tubulin-Different-Phenotype (%),[6],16.25% and 8.63%
same,Total Cell Count,[6],574 and 238
